Shown are actives, neighbours in structure and some others; about 2.1% of the full set was active somewhere.
Autophagy HCS: alters autophagy in cells; MEF GFP-LC3 puncta imaging; test concentration mostly 10 µM; calls only at 10 µM (by protocol); 190,000 compounds, 0.98% hits;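 active means percentage of spot-positive cells more than 3 SD above its plate mean, without a fluorescence outlier flag or 80% toxicity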;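 further: spot-positive cell cutoff set from DMSO-treated cells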
MT stabilizer: microtubule stabilizers in HeLa cells | HeLa tubulin immunostaining HCS, 24 h; share of cells brighter than vehicle mean+2SD | % tubulin-high responders, % at 10 µM | 200,000 compounds, 0.83% hits | AID 2205;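 active means plate Z-score above 3 for both tubulin-high and condensed-nucleus cell shares, with cell loss under 80%, at 10 µM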;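 further: anti alpha tubulin signal scored within the nucleus-defined area of each cell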
b-catenin transl: modulators of beta-catenin nuclear translocation. HeLa beta-catenin nuclear translocation, immunofluorescence imaging. 190,000 compounds, 0.3% hits. nuclear translocation activity, % at 5 µM;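 active means nuclear translocation activity above 50% at 5 µM, with a well cell count of 50 or more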;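 further: per-cell ratio of nuclear to cytoplasmic median beta-catenin stain intensity; plate controls were DMSO negative control for no effect and GSK-3 inhibitor IX positive control for full effect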
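assay system = human HeLa cells, endogenous beta-catenin | times = compound treatment 24 h, 37°C, 5% CO2 | detection = Anti-beta-catenin immunofluorescence on PFA-fixed, Triton-permeabilized cells, DAPI nuclei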
Arbovirus inh: arbovirus infection inhibition | arbovirus infection cell-based antiviral screen | inhibition, % at 10 µM | 200,000 compounds, 0.37% hits; in the data active means inhibition above about 30%
ABCB1 block: inhibitors of human ABCB1 transporter, ABCG2 counter-screen | inhibition, % at 6.6 µM | P08183 | CCRF-Adr cells, JC-1 efflux, flow cytometry | 190,000 compounds, 0.067% hits; in the data active means inhibition above about 40%;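 further: 0% = vehicle and 100% = reference inhibitor; higher value means more JC-1 retained so stronger ABCB1 efflux block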
Target sequence (P08183 whole entry, looked up): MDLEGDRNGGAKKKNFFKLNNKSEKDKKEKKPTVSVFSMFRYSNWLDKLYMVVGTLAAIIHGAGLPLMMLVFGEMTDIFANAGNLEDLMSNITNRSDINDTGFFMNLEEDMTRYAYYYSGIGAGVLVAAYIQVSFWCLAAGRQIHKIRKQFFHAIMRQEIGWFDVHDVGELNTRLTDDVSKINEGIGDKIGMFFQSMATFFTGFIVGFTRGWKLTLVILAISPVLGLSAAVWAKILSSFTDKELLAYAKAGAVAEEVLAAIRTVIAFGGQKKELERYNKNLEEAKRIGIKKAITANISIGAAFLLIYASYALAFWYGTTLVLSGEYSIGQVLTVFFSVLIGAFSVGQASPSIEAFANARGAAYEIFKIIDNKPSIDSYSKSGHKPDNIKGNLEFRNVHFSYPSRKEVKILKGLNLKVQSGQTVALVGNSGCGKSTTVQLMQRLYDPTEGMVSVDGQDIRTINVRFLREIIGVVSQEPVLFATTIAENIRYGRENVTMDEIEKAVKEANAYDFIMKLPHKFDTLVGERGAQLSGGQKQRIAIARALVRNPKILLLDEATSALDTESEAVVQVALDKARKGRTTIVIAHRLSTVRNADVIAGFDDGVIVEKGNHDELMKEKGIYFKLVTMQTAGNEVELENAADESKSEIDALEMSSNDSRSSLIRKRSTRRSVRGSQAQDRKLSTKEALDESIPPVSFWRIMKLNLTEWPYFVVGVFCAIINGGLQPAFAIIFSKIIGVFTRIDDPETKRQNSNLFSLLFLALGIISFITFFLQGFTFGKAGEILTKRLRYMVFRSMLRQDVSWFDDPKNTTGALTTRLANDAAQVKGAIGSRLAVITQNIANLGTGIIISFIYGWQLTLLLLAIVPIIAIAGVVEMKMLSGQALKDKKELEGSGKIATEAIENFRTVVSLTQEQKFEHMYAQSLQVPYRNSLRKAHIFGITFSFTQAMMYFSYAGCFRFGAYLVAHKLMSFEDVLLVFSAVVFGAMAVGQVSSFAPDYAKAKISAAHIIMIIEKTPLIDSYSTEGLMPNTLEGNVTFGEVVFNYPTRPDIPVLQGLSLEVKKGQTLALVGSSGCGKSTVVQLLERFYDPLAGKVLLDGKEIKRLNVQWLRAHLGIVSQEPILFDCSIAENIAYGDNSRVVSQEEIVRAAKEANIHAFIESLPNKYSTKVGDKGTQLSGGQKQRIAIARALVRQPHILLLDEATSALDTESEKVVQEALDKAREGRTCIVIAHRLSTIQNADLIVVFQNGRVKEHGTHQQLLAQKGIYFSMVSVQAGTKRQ
ABCG2 block: human ABCG2 inhibition, ABCB1 as counter-screen | 190,000 compounds, 0.1% hits | AID 1325 | inhibition, % at 6.6 µM | IgMXP3 cells, JC-1 efflux, flow cytometry;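 active means inhibition above 80%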;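 further: 0% = DMSO and 100% = nicardipine control wells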
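Times: 10 min at 25 °C | Test system: Two drug-resistant human cell lines, ABCG2 and ABCB1 | Quantity: 3 million cells/mL final, two lines in 1:1 ratio | Signal: Flow cytometry, 530 nm JC-1 signal | Dosing: Compound at 6.6 µM | Controls: Nicardipine and DMSO wells | Reagent: JC-1 as fluorescent efflux pump substrate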
An asterisk follows results filed as active; i = inactive; ? = inconclusive; nt = not tested or not shown; + = active, no number.

SMILES	Autophagy HCS	MT stabilizer	b-catenin transl	Arbovirus inh	ABCB1 block	ABCG2 block
Cc1cc(NC(=O)c2cccc([N+](=O)[O-])c2)n(-c2ccccc2)n1	i	3.6	-1.7	-1.5	-0.3	1.8
O=C1CSC(c2cccc([N+](=O)[O-])c2)N1c1c(F)cccc1F (stereo not given)	i	10.5*	0.9	-13.0	0.8	1.9
CCOc1cc(C#N)c(NC(=O)c2cccnc2)cc1OCC	i	38.9*	nt	-18.7	-0.1	0.9
COc1ccc2c(=O)cc(C(=O)O)oc2c1	i	1.7	-3.0	18.1	0.2	1.5
Clc1ccc(-n2ncc3c(NCc4ccco4)ncnc32)cc1	i	6.3	-2.8	-14.8	0.1	2.9
COc1cc(/C=C/C(=O)Nc2ccc(C)cc2)cc(OC)c1OC	i	2.0	1.1	10.8	0.5	1.5
O=C(NCc1ccccc1Cl)C(=O)c1c[nH]c2ccccc12	i	3.2	0.2	-5.7	0.8	17.7
CCn1cc([N+](=O)[O-])c(C(=O)Nc2cc(C)on2)n1	i	2.3	4.9	7.0	-0.1	0.8
O=C(O)CC(NC(=O)C12CC3CC(CC(C3)C1)C2)c1ccc(OC2CCCC2)cc1 (stereo not given)	i	4.0	-0.8	2.8	0.3	3.0
CCOC(=O)c1sc2ncc([N+](=O)[O-])cc2c1N	nt	nt	-0.8	nt	nt	nt
CCOc1ccc(NC(=O)c2nsc(Cl)c2Cl)cc1	+	3.0	-0.8	-10.7	-0.1	0.6
C#CCSc1nccc(-c2nn(-c3ccc(C)cc3)ccc2=O)n1	i	2.6	-0.6	-12.8	1.2	10.7
C(=N\Nc1nc2ccccc2[nH]1)/c1ccccc1	i	nt	0.3	-0.1	0.9	5.0
COc1ccc2c(CC(=O)Nc3ccc(OC)nc3)coc2c1	+	1.7	0.0	23.5	0.3	1.3
CCc1ccc2c(c1)C1(NN=C(c3cccc4ccccc34)S1)C(=O)N2 (stereo not given)	+	4.0	7.5	-24.4	-1.4	-1.9
C=CCOc1c(Cl)cc(CNc2nccs2)cc1OC	i	3.3	0.7	-6.4	0.1	4.1
CC(=O)Nc1cc2c(cc1C(=O)C(C)C)OCCO2	i	3.2	-2.1	-1.9	-3.7	-3.5
CCOC(=O)C1(Cc2cccc(OC)c2)CCN(Cc2cccc(OC)c2O)CC1	i	1.6	-0.1	33.2*	1.5	1.1
CS(=O)(=O)c1ccc2nc(NC(=O)c3cccc(NS(=O)(=O)c4ccc(F)c(F)c4)c3)sc2c1	i	4.6	-1.7	64.7*	-1.0	-6.5
O=C(NCC1CCCO1)c1cc2c(s1)CS(=O)(=O)C2 (stereo not given)	+	3.2	0.9	7.2	0.4	5.1
Cn1c(-c2ccc(F)cc2)cnc1NCc1ccccc1	i	8.5	0.6	-1.8	0.3	2.3
COCCNCc1ccc(Cl)cc1Cl	i	1.4	1.4	18.8	0.0	0.1
CCOC(=O)c1ccc(NC(=O)c2cccc(S(=O)(=O)N3CCOCC3)c2)cc1	i	4.3	-1.8	5.4	0.9	2.7
COc1ccc(/C=N/NC(=O)c2nc(-c3ccccc3)n(-c3ccccc3)n2)cc1	i	1.3	-0.8	-16.8	2.0	7.5
CC(=O)Cc1nsc(NC(=O)c2ccc(-c3ccc(F)cc3)o2)n1	i	9.1	-0.3	5.0	-0.3	-1.9
SMILES	Autophagy HCS	MT stabilizer	b-catenin transl	Arbovirus inh	ABCB1 block	ABCG2 block
Oc1ccc(Br)cc1-c1cc(-c2ccccc2F)[nH]n1	i	2.9	28.5	21.6	0.5	59.7
CCOc1ccc(Nc2oc(-c3ccc(Cl)cc3)nc2C#N)cc1	i	32.8*	0.0	-16.2	0.4	3.6
O=C1OC(c2cccs2)=N/C1=C/c1ccc(-c2cccc(C(=O)O)c2)o1	i	3.5	0.9	13.0	3.4	2.1
Fc1ccccc1/C=N/NC(=S)Nc1ccc(Cl)cc1Cl	i	16.7*	?	-14.0	-0.6	-2.2
CCOc1ccccc1NC=C1C(=O)OC2(CCCCC2)OC1=O	i	1.3	-1.0	3.4	0.2	0.2
Cc1cc(C)c2nc(Cl)c(CN(Cc3ccco3)C(=O)Nc3ccccc3C)cc2c1	i	21.4*	-1.0	-18.2	0.1	-0.3
COc1ccc2c(CCNC(=O)c3ccco3)c[nH]c2c1	i	4.2	-1.5	2.3	0.4	23.4
CCCCCCCn1c2c(c(=N)c3c1CCC3)CCCC2	+	5.7	2.7	-16.7	-0.1	0.2
COc1ccc(NC(=O)CN2C(=O)CC(C)(C)S(=O)(=O)c3ccccc32)cc1	i	3.7	nt	-3.0	0.2	0.2
S=C(NCCN1CCOCC1)N/N=C/c1c2ccccc2cc2ccccc12	+	1.4	-0.8	9.9	-0.5	-2.0
O=C(NCc1ccc2c(c1)OCO2)c1cc([N+](=O)[O-])ccc1N1CCCCC1	i	16.4*	106.8*	-8.0	3.6	49.8
c1ncn(C23CC4CC(CC(C4)C2)C3)n1	i	1.9	-1.9	3.8	0.2	0.1
O=C(NCc1ccccn1)c1cc(-c2ccccc2)on1	i	2.8	-0.3	5.7	0.4	2.5
CC(C)Cc1nnc(NC(=O)CCC(=O)NC2CCCc3ccccc32)s1 (stereo not given)	i	2.0	4.5	-6.9	-0.2	-0.2
COc1ccc2ccccc2c1/C=N/NC(=S)NCCN1CCOCC1	i	2.3	-1.4	8.5	0.3	3.0
COc1ccc(C(NC(=O)C(C)C)c2c(O)ccc3ccccc23)cc1 (stereo not given)	i	13.2*	-0.4	-14.1	-0.3	-0.3
Cn1c2c(c(=O)n(C)c1=O)CN(Cc1ccc(F)cc1)CN2	i	1.8	3.1	9.2	0.3	1.8
COc1cccc(-c2nnc3sc(-c4ccccc4)nn23)c1	i	5.0	-8.6	-15.4	0.7	6.2
COc1cc2c(cc1OC)C(C)N(C(=O)c1cc3c(s1)-c1ccccc1OC3)CC2 (stereo not given)	i	5.2	1.4	0.8	4.2	9.2
COc1cccc(-c2cc(C(F)(F)F)c(C#N)c(=O)[nH]2)c1	+	6.4	-0.7	23.6	1.4	9.1
COc1ccc(-c2coc3cc4oc(=O)cc(-c5ccccc5)c4cc23)cc1F	i	17.0*	148.5*	-33.5	1.3	18.4
CSc1nc(O)c(/C=C2\C=Nc3ccccc32)[nH]1	i	6.1	-1.2	-1.0	-1.0	-5.4
Cc1c(C(=O)C(=O)N2c3ccc(F)cc3CCC2C)c2ccccc2n1C (stereo not given)	i	5.6	67.9*	-10.5	0.4	2.8
COc1ccccc1NS(=O)(=O)c1cc(NC(=S)Nc2cc(C)cc(C)c2)ccc1Cl	i	5.8	3.1	10.4	-1.4	-8.2
